Assay results published in ChEMBL document CHEMBL4041505, “Synthesis, SAR and pharmacological characterization of novel anthraquinone cation compounds as potential anticancer agents” (Eur J Med Chem, 2017).

Tests used:
[1] = system: A-375; assay: Cytotoxicity against human A375 cells measured after 24 hrs by MTT assay; type: functional, cell-based; conditions: A-375, 24 h
How it was run: (§1)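 Cells were kept in RPMI 1640 with 10% FBS, penicillin and streptomycin at 37°C in 5% CO2. Seeding was given for A375 only, at 1×10^4/well. After 24 h, cells were exposed to compounds for 24 h; compounds were dissolved in DMSO and diluted in medium containing 0.1% DMSO. Cells were washed, given 5 mg/mL MTT for 4 h, and formazan was dissolved in DMSO and read at 492 nm. Three independent experiments were run in triplicate, with IC50 taken from viability curves.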

[2] = Cytotoxicity against HELF cells measured after 24 hrs by MTT assay; type: cell-based; conditions: Homo sapiens; how it was run: as §1
[3] = system: HepG2; assay: Cytotoxicity against human HepG2 cells measured after 24 hrs by MTT assay; type: functional, cell-based; conditions: HepG2, 24 h; how it was run: as §1
[4] = system: BGC-823; assay: Cytotoxicity against human BGC823 cells measured after 24 hrs by MTT assay; type: functional, cell-based; conditions: BGC-823, 24 h; how it was run: as §1
[5] = system: A-375; assay: Induction of apoptosis in human A375 cells assessed as decrease in mitochondrial membrane potential at 1 uM measured after 30 mins by DiOC6 dye based flow cytometry relative to control; type: functional; design: scale not given: the % may be the effect or the level left
How it was run: (§2)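 A375 cells were treated at 0, 1, 2 or 4 μM, then loaded with 50 nM DiOC6 in serum-free DMEM at 37°C for 30 min. Cells were washed twice with ice-cold PBS, harvested and analysed by flow cytometry. ΔΨm is expressed as percent change versus untreated cells, as mean±SD of three determinations.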

[6] = system: HeLa; assay: Induction of apoptosis in human HeLa cells assessed as live cells at 1 uM measured after 24 hrs by Annexin V-FITC/propidium iodide staining based flow cytometry (reference value: 99.9 %); type: functional
[7] = system: A-375; assay: Induction of apoptosis in human A375 cells assessed as chromatin condensation measured after 24 hrs by DAPI staining based fluorescence microscopic analysis; type: functional, cell-based
How it was run: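 A375 cells were treated with 1, 2 or 4 μM for 24 h, washed, and fixed in cold methanol:acetic acid (3:1) for 10 min. They were stained with 1 μg/mL DAPI at 37°C for 5 min and imaged by fluorescence microscopy at 364 nm, 400×, for nuclear morphology.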

[8] = system: A-375; assay: Induction of apoptosis in human A375 cells assessed as increase in intracellular ROS production at 1 uM measured after 24 hrs by DCF-DA fluorescence dye based flow cytometry relative to control; type: functional
How it was run: (§3)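 A375 cells were exposed to treatments for 24 h and washed with PBS. They were loaded with 20 µM DCF-DA in serum-free DMEM at 37°C for 30 min, washed with ice-cold PBS and harvested. Mean DCF fluorescence was measured by flow cytometry as the ROS level; n=3, mean±SD, relative to untreated cells.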

[9] = system: A-375; assay: Induction of apoptosis in human A375 cells assessed as increase in P53 expression measured after 24 hrs by Western blot analysis; type: functional, cell-based
How it was run: (§4)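 A375 cells were treated for 24 h at 5 or 10 μM. Lysates were clarified at 12,000 g for 5 min at 4°C and protein measured by BCA. Equal protein was run on 10% SDS-PAGE and transferred to PVDF. Primary antibodies (1:1000) were applied overnight at 4°C, then secondary (1:5000) for 2 h at 37°C. Detection was by chemiluminescence with densitometry, GAPDH as internal reference.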

[10] = system: HeLa; assay: Induction of apoptosis in human HeLa cells assessed as early apoptotic cells at 1 uM measured after 24 hrs by Annexin V-FITC/propidium iodide staining based flow cytometry (reference value: 0.078 %); type: functional
[11] = system: HeLa; assay: Induction of apoptosis in human HeLa cells assessed as necrotic cells at 1 uM measured after 24 hrs by Annexin V-FITC/propidium iodide staining based flow cytometry relative to control; type: functional
[12] = Drug uptake in nucleus of human A375 cells at 2 uM measured after 24 hrs by Mito-Tracker Green staining based laser confocal microscopic analysis; type: ADME
How it was run: (§5)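 A375 cells were plated at 10^5 cells/mL for 24 h to about 70% confluence. They were exposed to 2 μM at 37°C for 24 h, washed, then stained with 100 nM Mito-Tracker Green (488 nm) for 30 min. After PBS washes, compound fluorescence (568 nm) and the mitochondrial stain were imaged by laser confocal microscopy.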

[13] = system: A-375; assay: Induction of apoptosis in human A375 cells assessed as increase in intracellular ROS production at 2 uM measured after 24 hrs by DCF-DA fluorescence dye based flow cytometry relative to control; type: functional; how it was run: as §3
[14] = system: A-375; assay: Induction of apoptosis in human A375 cells assessed as increase in caspase-3 expression measured after 24 hrs by Western blot analysis; type: functional, cell-based; how it was run: as §4
[15] = system: HeLa; assay: Reduction in mitochondrial membrane potential in mitochondria isolated from human HeLa cells measured after 2 hrs by DiOC6 dye based HSFCM analysis; type: functional, cell-based
How it was run: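 Mitochondria isolated from HeLa cells were treated at 0, 1, 10, 50 or 100 µM for 2 h at 37°C and washed with MT buffer. They were stained with 500 nM DiOC6 for 15 min at 37°C, washed twice and resuspended in MT buffer. Analysis was on a laboratory-built high-sensitivity flow cytometer, recording median and mean green fluorescence against drug concentration.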

[16] = system: A-375; assay: Induction of apoptosis in human A375 cells assessed as increase in intracellular ROS production measured after 24 hrs by DCF-DA fluorescence dye based flow cytometry; type: functional, cell-based; how it was run: as §3
[17] = Drug uptake in mitochondria of human A375 cells at 2 uM measured after 24 hrs by Mito-Tracker Green staining based laser confocal microscopic analysis; type: ADME; how it was run: as §5
[18] = system: A-375; assay: Induction of apoptosis in human A375 cells assessed as loss of mitochondrial membrane potential measured after 30 mins by DiOC6 dye based flow cytometry; type: functional, cell-based; how it was run: as §2
[19] = system: A-375; assay: Induction of apoptosis in human A375 cells assessed as decrease in mitochondrial membrane potential at 4 uM measured after 30 mins by DiOC6 dye based flow cytometry relative to control; type: functional; design: scale not given: the % may be the effect or the level left; how it was run: as §2
[20] = system: HeLa; assay: Induction of apoptosis in human HeLa cells assessed as late apoptotic cells at 1 uM measured after 24 hrs by Annexin V-FITC/propidium iodide staining based flow cytometry (reference value: 0.058 %); type: functional

CCCCCCCCC[N+](C)(CCCCCCCCC)Cc1cc(O)c2c(c1)C(=O)c1cc(OC)cc(O)c1C2=O
IC50 [1]: 2.63 µM | IC50 [2]: 9.83 µM | IC50 [3]: 7.39 µM | IC50 [4]: 3.93 µM

CCCCCCCCC[N+](C)(CCOCCOCCO)Cc1cc(OC)c2c(c1)C(=O)c1cc(OC)cc(OC)c1C2=O (stereo not given)
IC50 [1]: 28.9 µM | IC50 [2]: 40.4 µM | IC50 [3]: 37.7 µM | IC50 [4]: 32.7 µM

CCCCCCCCCC[N+](C)(CCCCCCCCCC)Cc1ccc2c(c1)C(=O)c1ccccc1C2=O
IC50 [2]: 5.84 µM | IC50 [3]: 1.57 µM

CCCCCCCC[N+](C)(CCCCCCCC)Cc1ccc2c(c1)C(=O)c1ccccc1C2=O
IC50 [2]: 8.46 µM | IC50 [3]: 2.08 µM

CCCCCCCC[N+](C)(CCCCCCCC)Cc1cc(O)c2c(c1)Cc1cc(O)cc(O)c1C2=O
IC50 [2]: > 100 µM | IC50 [3]: > 100 µM

CCCCCCCC[N+](CCCCCCCC)(CCCCCCCC)Cc1cc(OC)c2c(c1)C(=O)c1cc(OC)cc(OC)c1C2=O
IC50 [1]: 3.46 µM | IC50 [2]: 4.5 µM | IC50 [3]: 5.45 µM | IC50 [4]: 5 µM

COCCOCC[N+](CCOCCOC)(CCOCCOC)Cc1cc(OC)c2c(c1)C(=O)c1cc(OC)cc(OC)c1C2=O
IC50 [1]: > 100 µM | IC50 [2]: > 100 µM | IC50 [3]: > 100 µM | IC50 [4]: > 100 µM

CCCCCCCCC[N+](C)(CCCCCCCC)Cc1cc(O)c2c(c1)C(=O)c1cc(OC)cc(O)c1C2=O.[Br-] (stereo not given)
Activity [5]: 25% | IC50 [1]: 1.39 µM | Activity [6]: 3.73% | Activity [7]: Dose-dependent effect | fold change (FC) [8]: 2.7 | Activity [9]: Dose-dependent effect | Activity [10]: 0.444% | Activity [11]: 35% | Drug uptake [12]: Not Active | fold change (FC) [13]: 5.8 | Activity [14]: Dose-dependent effect | Activity [15]: Dose-dependent effect | Activity [16]: Dose-dependent effect | Drug uptake [17]: Active | IC50 [2]: 9.65 µM | IC50 [3]: 4.12 µM | Activity [18]: Dose-dependent effect | Activity [19]: 38% | Activity [20]: 60.8% | IC50 [4]: 2.79 µM

Cc1cc(O)c2c(c1)C(=O)c1cc(O)cc(O)c1C2=O [EMODIN]
IC50 [1]: 44.9 µM | IC50 [2]: 46.3 µM | IC50 [3]: > 50 µM | IC50 [4]: > 50 µM

CCCCCCCCC[N+](C)(C)Cc1cc(O)c2c(c1)C(=O)c1cc(OC)cc(O)c1C2=O
IC50 [1]: 9.87 µM | IC50 [2]: 21.6 µM | IC50 [3]: 10.4 µM | IC50 [4]: 9.76 µM

CC(=O)O[C@H]1C(=O)[C@@]2(C)[C@H]([C@H](OC(=O)c3ccccc3)[C@]3(O)C[C@H](OC(=O)[C@H](O)[C@@H](NC(=O)c4ccccc4)c4ccccc4)C(C)=C1C3(C)C)[C@]1(OC(C)=O)CO[C@@H]1C[C@@H]2O [PACLITAXEL]
IC50 [1]: 11.3 µM

CCCCCCCCCC[N+](C)(CCCCCCCCC)Cc1cc(O)c2c(c1)C(=O)c1cc(OC)cc(O)c1C2=O (stereo not given)
IC50 [1]: 2.2 µM | IC50 [2]: 9.56 µM | IC50 [3]: 3.97 µM | IC50 [4]: 3.85 µM
